# According to ChEMBL document CHEMBL4765448, “Multiple biological active 4-aminopyrazoles containing trifluoromethyl and their 4-nitroso-precursors: Synthesis and evaluation” (Eur J Med Chem, 2020):
# Activity calls are given as the source filed them. No cut-off for these calls is given here.
# System: Erythrocyte
# Assay: Antioxidant activity in human erythrocytes assessed as protection against AAPH-induced hemolysis at 50 uM preincubated for 20 mins followed by AAPH addition and measured after 2 hrs by spectrophotometric method relative to control
# Format: functional
# Conditions: time 140 min, 2.333 h
# Procedure, shortened: (§1)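 Erythrocyte hemolysis assay with AAPH as the free-radical initiator, testing 50 and 400 µM. Results are expressed as relative protection of membranes against oxidative damage, each the mean of two independent experiments.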
row,SMILES,fold change (FC)
1,O=c1c(O)c(-c2ccc(O)c(O)c2)oc2cc(O)cc(O)c12 [QUERCETIN],0.023

# System: Streptococcus pyogenes
# Assay: Antibacterial activity against Streptococcus pyogenes
# Format: functional
# Conditions: not given
row,SMILES,MIC [µg/mL]
1,CS(=O)(=O)c1ccc(-n2nc(C(F)(F)F)c(N=O)c2-c2ccccc2)cc1,> 250
2,O/N=C1\C(c2ccccc2)=NN(c2ccccc2)C1(O)C(F)(F)F (stereo unspecified),> 250

# System: Proteus vulgaris
# Assay: Antibacterial activity against Proteus vulgaris
# Format: functional
# Conditions: not given
row,SMILES,MIC [µg/mL]
1,CS(=O)(=O)c1ccc(-n2nc(C(F)(F)F)c(N=O)c2-c2ccccc2)cc1,> 250
2,O/N=C1\C(c2ccccc2)=NN(c2ccccc2)C1(O)C(F)(F)F (stereo unspecified),> 250

# System: not listed separately
# Assay: Antioxidant activity assessed as ABTS radical scavenging activity measured after 1 hr by UV-vis spectrophotometric method
# Format: functional
# Conditions: not given
# Procedure, shortened: (§2)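 ABTS cation-radical decolorization was read spectrophotometrically as the fall in absorbance after 1 h. Trolox was the reference. TEAC was taken as the ratio of concentration-response slopes, test/Trolox, and IC50 was also derived. Data are mean ± SEM, n = 3.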
row,SMILES,IC50 [µM]
1,O/N=C1\C(c2ccccc2)=NN(c2ccccc2)C1(O)C(F)(F)F (stereo unspecified),48.6

# System: Trichophyton tonsurans
# Assay: Antifungal activity against Trichophyton tonsurans
# Format: functional
# Conditions: not given
row,SMILES,MIC [µg/mL]
1,CS(=O)(=O)c1ccc(-n2nc(C(F)(F)F)c(N=O)c2-c2ccccc2)cc1,> 200
2,O/N=C1\C(c2ccccc2)=NN(c2ccccc2)C1(O)C(F)(F)F (stereo unspecified),50

# System: Pseudomonas aeruginosa
# Assay: Antibacterial activity against Pseudomonas aeruginosa
# Format: functional
# Conditions: not given
row,SMILES,MIC [µg/mL]
1,CS(=O)(=O)c1ccc(-n2nc(C(F)(F)F)c(N=O)c2-c2ccccc2)cc1,> 250
2,O/N=C1\C(c2ccccc2)=NN(c2ccccc2)C1(O)C(F)(F)F (stereo unspecified),> 250

# System: Rattus norvegicus
# Assay: Antiinflammatory activity in rat model of carrageenan-induced paw edema assessed as inhibition of hind paw swelling at 15 mg/kg, ip measured after 5 hrs
# Format: functional, organism-based
# Conditions: not given
row,SMILES,Activity
1,CS(=O)(=O)c1ccc(-n2nc(C(F)(F)F)c(N=O)c2-c2ccccc2)cc1,Active
2,O/N=C1\C(c2ccccc2)=NN(c2ccccc2)C1(O)C(F)(F)F (stereo unspecified),Active

# System: Escherichia coli
# Assay: Antibacterial activity against Escherichia coli
# Format: functional
# Conditions: not given
row,SMILES,MIC [µg/mL]
1,CS(=O)(=O)c1ccc(-n2nc(C(F)(F)F)c(N=O)c2-c2ccccc2)cc1,> 250
2,O/N=C1\C(c2ccccc2)=NN(c2ccccc2)C1(O)C(F)(F)F (stereo unspecified),> 250

# System: Citrobacter braakii
# Assay: Antibacterial activity against Citrobacter braakii
# Format: functional
# Conditions: not given
row,SMILES,MIC [µg/mL]
1,CS(=O)(=O)c1ccc(-n2nc(C(F)(F)F)c(N=O)c2-c2ccccc2)cc1,> 250
2,O/N=C1\C(c2ccccc2)=NN(c2ccccc2)C1(O)C(F)(F)F (stereo unspecified),> 250

# System: Trichophyton interdigitale
# Assay: Antifungal activity against Trichophyton mentagrophytes var. interdigitale
# Format: functional
# Conditions: not given
row,SMILES,MIC [µg/mL]
1,CS(=O)(=O)c1ccc(-n2nc(C(F)(F)F)c(N=O)c2-c2ccccc2)cc1,200
2,O/N=C1\C(c2ccccc2)=NN(c2ccccc2)C1(O)C(F)(F)F (stereo unspecified),100

# System: Epidermophyton floccosum
# Assay: Antifungal activity against Epidermophyton floccosum
# Format: functional
# Conditions: not given
row,SMILES,MIC [µg/mL]
1,CS(=O)(=O)c1ccc(-n2nc(C(F)(F)F)c(N=O)c2-c2ccccc2)cc1,200
2,O/N=C1\C(c2ccccc2)=NN(c2ccccc2)C1(O)C(F)(F)F (stereo unspecified),100

# System: Trichophyton rubrum
# Assay: Antifungal activity against Trichophyton rubrum
# Format: functional
# Conditions: not given
row,SMILES,MIC [µg/mL]
1,CS(=O)(=O)c1ccc(-n2nc(C(F)(F)F)c(N=O)c2-c2ccccc2)cc1,200
2,O/N=C1\C(c2ccccc2)=NN(c2ccccc2)C1(O)C(F)(F)F (stereo unspecified),25

# System: Microsporum canis
# Assay: Antifungal activity against Microsporum canis
# Format: functional
# Conditions: not given
row,SMILES,MIC [µg/mL]
1,CS(=O)(=O)c1ccc(-n2nc(C(F)(F)F)c(N=O)c2-c2ccccc2)cc1,200
2,O/N=C1\C(c2ccccc2)=NN(c2ccccc2)C1(O)C(F)(F)F (stereo unspecified),100

# System: Erythrocyte
# Assay: Antioxidant activity in human erythrocytes assessed as protection against AAPH-induced hemolysis at 400 uM preincubated for 20 mins followed by AAPH addition and measured after 2 hrs by spectrophotometric method relative to control
# Format: functional
# Conditions: time 140 min, 2.333 h
# Procedure, shortened: as §1
row,SMILES,fold change (FC)
1,O=c1c(O)c(-c2ccc(O)c(O)c2)oc2cc(O)cc(O)c12 [QUERCETIN],0.045

# System: Staphylococcus aureus
# Assay: Antibacterial activity against methicillin resistant Staphylococcus aureus
# Format: functional
# Conditions: not given
row,SMILES,MIC [µg/mL]
1,CS(=O)(=O)c1ccc(-n2nc(C(F)(F)F)c(N=O)c2-c2ccccc2)cc1,31.2
2,O/N=C1\C(c2ccccc2)=NN(c2ccccc2)C1(O)C(F)(F)F (stereo unspecified),31.2

# System: Klebsiella pneumoniae
# Assay: Antibacterial activity against Klebsiella pneumoniae
# Format: functional
# Conditions: not given
row,SMILES,MIC [µg/mL]
1,CS(=O)(=O)c1ccc(-n2nc(C(F)(F)F)c(N=O)c2-c2ccccc2)cc1,> 250
2,O/N=C1\C(c2ccccc2)=NN(c2ccccc2)C1(O)C(F)(F)F (stereo unspecified),> 250

# System: Staphylococcus aureus
# Assay: Antibacterial activity against Staphylococcus aureus
# Format: functional
# Conditions: not given
row,SMILES,MIC [µg/mL]
1,CS(=O)(=O)c1ccc(-n2nc(C(F)(F)F)c(N=O)c2-c2ccccc2)cc1,> 250
2,O/N=C1\C(c2ccccc2)=NN(c2ccccc2)C1(O)C(F)(F)F (stereo unspecified),31.2

# System: Neisseria gonorrhoeae
# Assay: Antibacterial activity against Neisseria gonorrhoeae
# Format: functional
# Conditions: not given
row,SMILES,MIC [µg/mL]
1,CS(=O)(=O)c1ccc(-n2nc(C(F)(F)F)c(N=O)c2-c2ccccc2)cc1,62.5
2,O/N=C1\C(c2ccccc2)=NN(c2ccccc2)C1(O)C(F)(F)F (stereo unspecified),31.2

# System: Shigella flexneri
# Assay: Antibacterial activity against Shigella flexneri
# Format: functional
# Conditions: not given
row,SMILES,MIC [µg/mL]
1,CS(=O)(=O)c1ccc(-n2nc(C(F)(F)F)c(N=O)c2-c2ccccc2)cc1,> 250
2,O/N=C1\C(c2ccccc2)=NN(c2ccccc2)C1(O)C(F)(F)F (stereo unspecified),> 250

# System: Nannizzia gypsea
# Assay: Antifungal activity against Trichophyton gypseum
# Format: functional
# Conditions: not given
row,SMILES,MIC [µg/mL]
1,CS(=O)(=O)c1ccc(-n2nc(C(F)(F)F)c(N=O)c2-c2ccccc2)cc1,200
2,O/N=C1\C(c2ccccc2)=NN(c2ccccc2)C1(O)C(F)(F)F (stereo unspecified),100

# System: not listed separately
# Assay: Antioxidant activity assessed as AAPH scavenging activity by measuring residual fluorescence at 10 uM measured at 1 min interval for 30 mins by ORAC fluorescein assay relative to control
# Format: functional
# Conditions: not given
# Procedure, shortened: (§3)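 ORAC-FL assay with fluorescein as the probe and AAPH as the peroxyl radical generator. The loss of fluorescence over time was followed, and the result is given as % fluorescence restored at 10 and 50 µM. Each value is the mean of two independent experiments.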
row,SMILES,Activity [%]
1,O=c1c(O)c(-c2ccc(O)c(O)c2)oc2cc(O)cc(O)c12 [QUERCETIN],87.6

# System: Trichophyton violaceum
# Assay: Antifungal activity against Trichophyton violaceum
# Format: functional
# Conditions: not given
row,SMILES,MIC [µg/mL]
1,CS(=O)(=O)c1ccc(-n2nc(C(F)(F)F)c(N=O)c2-c2ccccc2)cc1,> 200
2,O/N=C1\C(c2ccccc2)=NN(c2ccccc2)C1(O)C(F)(F)F (stereo unspecified),100

# System: Candida albicans
# Assay: Antifungal activity against Candida albicans
# Format: functional
# Conditions: not given
row,SMILES,MIC [µg/mL]
1,CS(=O)(=O)c1ccc(-n2nc(C(F)(F)F)c(N=O)c2-c2ccccc2)cc1,> 200
2,O/N=C1\C(c2ccccc2)=NN(c2ccccc2)C1(O)C(F)(F)F (stereo unspecified),50

# System: Serratia marcescens
# Assay: Antibacterial activity against Serratia marcescens
# Format: functional
# Conditions: not given
row,SMILES,MIC [µg/mL]
1,CS(=O)(=O)c1ccc(-n2nc(C(F)(F)F)c(N=O)c2-c2ccccc2)cc1,> 250
2,O/N=C1\C(c2ccccc2)=NN(c2ccccc2)C1(O)C(F)(F)F (stereo unspecified),> 250

# System: not listed separately
# Assay: Antioxidant activity assessed as trolox equivalent of ABTS radical scavenging activity measured after 1 hr by UV-vis spectrophotometric method
# Format: functional
# Conditions: not given
# Procedure, shortened: as §2
row,SMILES,Activity [equiv]
1,O/N=C1\C(c2ccccc2)=NN(c2ccccc2)C1(O)C(F)(F)F (stereo unspecified),0.44

# System: not listed separately
# Assay: Antioxidant activity assessed as AAPH scavenging activity by measuring residual fluorescence at 50 uM measured at 1 min interval for 30 mins by ORAC fluorescein assay relative to control
# Format: functional
# Conditions: not given
# Procedure, shortened: as §3
row,SMILES,Activity [%]
1,O=c1c(O)c(-c2ccc(O)c(O)c2)oc2cc(O)cc(O)c12 [QUERCETIN],90
